Experimental data from ChEMBL document CHEMBL4261487, “Small structural changes of the imidazopyridine diacylglycerol acyltransferase 2 (DGAT2) inhibitors produce an improved safety profile” (Medchemcomm, 2017).

Legend:
Rattus norvegicus [1] = test: Unbound AUC in Wistar Han IGS rat at 10 mg/kg, po qd administered for 14 days; type: ADME, organism-based; details: in vivo, 336 h
Summary of the method: (§1)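 Wistar Han rats were dosed orally once daily for 14 days (exploratory, 5/sex/dose) or 1 month (toxicity, 10/sex/dose). Toxicokinetic satellite animals (3–4/sex/dose) were used, and steady-state systemic exposure is given as the mean of male and female values combined.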

Rattus norvegicus [2] = test: Unbound AUC in Wistar Han IGS rat at 500 mg/kg, po qd administered for 14 days; type: ADME, organism-based; details: in vivo, 336 h; summary of the method: as §1
Rattus norvegicus [3] = test: Unbound Cmax in Wistar Han IGS rat at 60 mg/kg, po qd administered for 1 month; type: ADME, organism-based; details: in vivo; summary of the method: as §1
Rattus norvegicus [4] = test: Unbound AUC in Wistar Han IGS rat at 30 mg/kg, po qd administered for 1 month; type: ADME, organism-based; details: in vivo; summary of the method: as §1
Rattus norvegicus [5] = test: Unbound AUC in Wistar Han IGS rat at 60 mg/kg, po qd administered for 1 month; type: ADME, organism-based; details: in vivo; summary of the method: as §1
Rattus norvegicus [6] = test: Unbound AUC in Wistar Han IGS rat at 300 mg/kg, po qd administered for 1 month; type: ADME, organism-based; details: in vivo; summary of the method: as §1
Rattus norvegicus [7] = test: Toxicity in Wistar Han IGS rat assessed as increase in heart weight at 60 to 300 mg/kg, po qd administered for 1 month; type: organism-based; details: in vivo
Summary of the method: (§2)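 Wistar Han rats, daily oral dosing for 14 days (5/sex/dose) or 1 month (10/sex/dose); microscopic findings reported as incidence by sex, plus organ weights.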

Canis familiaris [8] = test: Unbound Cmax in beagle dog […] at 75 mg/kg, po qd administered for 14 days; type: ADME, organism-based, Canis lupus familiaris; details: in vivo, 336 h
Summary of the method: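 Exploratory 14-day dog toxicity study with daily oral dosing. Toxicokinetic exposure is reported as the mean with male and female systemic values combined.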

Canis familiaris [9] = test: Unbound AUC in beagle dog at 75 mg/kg, po qd administered for 14 days; type: ADME, organism-based, Canis lupus familiaris; details: in vivo, 336 h
Summary of the method: (§3)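 Beagle dogs were dosed orally once daily in a 14-day exploratory study or 1-month toxicity studies. Steady-state systemic exposure over the 24 h dosing interval is reported as the mean of male and female values combined.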

Canis familiaris [10] = test: Toxicity in beagle dog at 75 mg/kg, po qd administered for 14 days; type: organism-based, Canis lupus familiaris; details: in vivo, 336 h
Canis familiaris [11] = test: Toxicity in beagle dog assessed as renal tubular regeneration at 300 mg/kg, po qd administered for 14 days; type: organism-based, Canis lupus familiaris; details: in vivo, 336 h
Rattus norvegicus [12] = test: Toxicity in Wistar Han IGS rat assessed as gastric ulcer at 500 mg/kg, po qd administered for 14 days; type: organism-based; details: in vivo, 336 h; summary of the method: as §2
Canis familiaris [13] = test: Unbound Cmax in beagle dog at 100 to 150 mg/kg, po qd administered for 1 month; type: ADME, organism-based, Canis lupus familiaris; details: in vivo; summary of the method: as §3
Canis familiaris [14] = test: Unbound AUC in beagle dog at 50 mg/kg, po qd administered for 1 month; type: ADME, organism-based, Canis lupus familiaris; details: in vivo; summary of the method: as §3
Canis familiaris [15] = test: Toxicity in telemetered beagle dog assessed as change in heart rate at 5 mg/kg administered via oral gavage measured over 24 hrs; type: organism-based, Canis lupus familiaris; details: in vivo
Canis familiaris [16] = test: Toxicity in telemetered beagle dog assessed as multiple bouts of emesis at 75 mg/kg administered via oral gavage measured within 4 hrs of dosing; type: organism-based, Canis lupus familiaris; details: in vivo
Canis familiaris [17] = test: Toxicity in beagle dog assessed as decrease in body weight at 150 mg/kg, po qd administered for 10 days; type: organism-based, Canis lupus familiaris; details: in vivo, 240 h
Canis familiaris [18] = test: Toxicity in beagle dog assessed as decrease in food consumption at 150 mg/kg, po qd administered for 10 days; type: organism-based, Canis lupus familiaris; details: in vivo, 240 h
Canis familiaris [19] = test: Toxicity in beagle dog assessed as prolongation of QTc interval at 100 to 150 mg/kg, po qd administered for 25 days; type: organism-based, Canis lupus familiaris; details: in vivo, 600 h
Rattus norvegicus [20] = test: In vivo inhibition of DGAT2 in Wistar Han IGS rat assessed as coverage of in vitro IC50 for rat DGAT2 at 10 mg/kg, po qd administered for 14 days; type: functional; design: scale not given: the % may be the effect or the level left
Summary of the method: (§4)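 Wistar Han rats, once-daily oral dosing for 14 days (exploratory, 5/sex/dose) or 1 month (10/sex/dose); toxicokinetics in 3–4/sex/dose with sexes combined; coverage is the average % above rat DGAT2 IC50 at steady state over the 24 h dosing interval.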

Rattus norvegicus [21] = test: In vivo inhibition of DGAT2 in Wistar Han IGS rat assessed as coverage of in vitro IC50 for rat DGAT2 at 500 mg/kg, po qd administered for 14 days; type: functional; design: scale not given: the % may be the effect or the level left; summary of the method: as §4
Rattus norvegicus [22] = test: In vivo inhibition of DGAT2 in Wistar Han IGS rat assessed as coverage of in vitro IC50 for rat DGAT2 at 60 mg/kg, po qd administered for 1 month; type: functional; design: scale not given: the % may be the effect or the level left; summary of the method: as §4
Canis familiaris [23] = test: In vivo inhibition of DGAT2 in beagle dog assessed as coverage of in vitro IC50 for dog DGAT2 at 75 mg/kg, po qd administered for 14 days; type: functional, Canis lupus familiaris; design: scale not given: the % may be the effect or the level left
Summary of the method: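 Beagle dogs, once-daily oral dosing for 14 days or 1 month; systemic exposure with sexes combined; coverage is the average % above dog DGAT2 IC50 at steady state over the 24 h dosing interval.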

Canis familiaris [24] = test: Toxicity in telemetered beagle dog assessed as increase in heart rate at 10 mg/kg administered via oral gavage measured over 24 hrs; type: organism-based, Canis lupus familiaris; details: in vivo
Canis familiaris [25] = test: Toxicity in telemetered beagle dog assessed as increase in heart rate at 75 mg/kg administered via oral gavage measured over 24 hrs; type: organism-based, Canis lupus familiaris; details: in vivo
Canis familiaris [26] = test: Toxicity in telemetered beagle dog assessed as increase in systolic pressure at 25 mg/kg administered via oral gavage measured over 24 hrs; type: organism-based, Canis lupus familiaris; details: in vivo
Canis familiaris [27] = test: Toxicity in telemetered beagle dog assessed as increase in systolic blood pressure at 20 mg/kg, iv administered as single bolus dose over 2 mins; type: organism-based, Canis lupus familiaris; details: in vivo
[28] = Fraction unbound in dog plasma; type: ADME, cell-free, Canis lupus familiaris
[29] = Half life in beagle dog at 5 mg/kg, po; type: ADME, organism-based, Canis lupus familiaris; details: in vivo
[30] = Plasma clearance in beagle dog at 1 mg/kg, iv; type: ADME, organism-based, Canis lupus familiaris
[31] = Oral bioavailability in beagle dog at 5 mg/kg; type: ADME, organism-based, Canis lupus familiaris; details: in vivo
Canis familiaris [32] = test: Unbound Cmax in beagle dog at 3 mg/kg, po qd administered for 1 month; type: ADME, organism-based, Canis lupus familiaris; details: in vivo
Summary of the method: (§5)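 One-month dog toxicity study with once-daily oral dosing. Toxicity groups were 2/sex/dose, and unbound peak exposure was taken from toxicokinetic sampling.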

Canis familiaris [33] = test: Unbound Cmax in beagle dog at 30 mg/kg, po qd administered for 1 month; type: ADME, organism-based, Canis lupus familiaris; details: in vivo; summary of the method: as §5
[34] = Ratio of Cmax in beagle dog at 3 mg/kg, po qd administered for 1 month to IC50 for in vitro inhibition of dog DGAT2; type: organism-based, Canis lupus familiaris; details: in vivo
Summary of the method: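 One-month toxicity study in Beagle dogs with N = 2/sex/dose. Plasma exposure at each dose level was referenced to the dog DGAT2 enzymatic IC50, reported as the geometric mean of at least three replicates.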

Canis familiaris [35] = test: Toxicity in beagle dog at 3 to 30 mg/kg, po qd administered for 1 month; type: organism-based, Canis lupus familiaris; details: in vivo
Canis familiaris [36] = test: Unbound Cmax in telemetered beagle dog at 50 mg/kg administered via oral gavage measured over 24 hrs; type: ADME, organism-based, Canis lupus familiaris; details: in vivo
Summary of the method: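 Telemetered Beagle dogs given oral doses, with blood pressure and heart rate monitored after dosing alongside plasma exposure.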

Canis familiaris [37] = test: Toxicity in telemetered beagle dog assessed as increase in systolic pressure at 50 mg/kg administered via oral gavage measured during 4 hrs of post dosing; type: organism-based, Canis lupus familiaris; details: in vivo
Canis familiaris [38] = test: Toxicity in telemetered beagle dog assessed as increase in systolic pressure at 25 mg/kg administered via oral gavage measured during 4 hrs of post dosing; type: organism-based, Canis lupus familiaris; details: in vivo

For `CS(=O)(=O)O.O=C([C@@H]1CCCN(c2ccc3nc(C4(n5cc(Cl)cn5)CC4)[nH]c3n2)C1)N1CCCC1`, the fAUC (Rattus norvegicus [1]) was 1190 ng·h/mL, the fAUC (Rattus norvegicus [2]) was 88300 ng·h/mL and the fCmax (Rattus norvegicus [3]) was 5.47 µM. The fAUC (Rattus norvegicus [4]) was 4630 ng·h/mL, the fAUC (Rattus norvegicus [5]) was 22600 ng·h/mL and the fAUC (Rattus norvegicus [6]) was 62500 ng·h/mL. The Activity (Rattus norvegicus [7]) was “Toxic”, the fCmax (Canis familiaris [8]) was 6.54 µM and the fAUC (Canis familiaris [9]) was 24800 ng·h/mL. The Activity (Canis familiaris [10]) was “Non-Toxic”, the Activity (Canis familiaris [11]) was “Toxic” and the Activity (Rattus norvegicus [12]) was “Toxic”. For the same compound, the fCmax (Canis familiaris [13]) was 16.3 µM, the fAUC (Canis familiaris [14]) was 57500 ng·h/mL and the Activity (Canis familiaris [15]) was “Non-Toxic”. The Activity (Canis familiaris [16]) was “Toxic”, the Activity (Canis familiaris [17]) was “Toxic” and the Activity (Canis familiaris [18]) was “Toxic”. The Activity (Canis familiaris [19]) was “Toxic”, the Activity (Rattus norvegicus [20]) was 75% and the Activity (Rattus norvegicus [21]) was greater than 99%. It also gave an Activity (Rattus norvegicus [22]) of 98%, an Activity (Canis familiaris [23]) of 99% and an Activity (Canis familiaris [24]) of 4 to 10 bpm. The Activity (Canis familiaris [25]) was 8 to 30 bpm, the Activity (Canis familiaris [26]) was 5 mmHg and the Activity (Canis familiaris [27]) was “Non-Toxic”.

For `C[C@@H](c1nc2ccc(N3CCC[C@@H](C(=O)N4CCCC4)C3)nc2[nH]1)n1cc(Cl)cn1`, the fraction unbound [28] was 0.12, the half-life [29] was 3 h and the clearance [30] was 4 mL/min/kg. The bioavailability [31] was 75%, the fCmax (Canis familiaris [32]) was 454 nM and the fCmax (Canis familiaris [33]) was 3.76 µM. The Ratio [34] was 11, the Activity (Canis familiaris [35]) was “Non-Toxic” and the fCmax (Canis familiaris [36]) was 4.7 µM. For the same compound, the Activity (Canis familiaris [37]) was 5 mmHg and the Activity (Canis familiaris [38]) was 6 mmHg.
